Experimental findings from ChEMBL document CHEMBL1154312, “Inhibition of ErbB2(Her2) expression with small molecule transcription factor mimics” (Bioorg Med Chem Lett, 2009) are described below.

The target in experiment [1] is Mediator of RNA polymerase II transcription subunit 23 (Homo sapiens). Put plainly: Inhibition of ESX-Med23 interaction assessed as binding affinity to Med23 (352-625) by fluorescence polarization. On the technique in general: In fluorescence polarisation assays a small probe gives low polarisation when free and higher when bound to something large.
The next experiment concerns SK-BR-3. Nature of the experiment: Cytotoxicity against human SK-BR-3 cells after 24 hrs by WST-1 assay. The experiment is classed as functional, cell-based.
Experiment [2] addresses T1, ETS-related transcription factor Elf-3/Vitamin D3 receptor-interacting protein (ESX/MED23) (Homo sapiens) (UniProt Q9ULK4+P78545). Nature of the experiment: Inhibition of ESX-Med23 interaction in human BT474 cells assessed as down regulation of ErbB2 expression up to 50 uM by Western blotting. The experiment is classed as cell-based. To be noted: BT-474. A general note: In western blotting, separated proteins are transferred to a membrane and probed.

For experiment [3], the target named is T1, ETS-related transcription factor Elf-3/Vitamin D3 receptor-interacting protein (ESX/MED23) (Homo sapiens). Put plainly: Inhibition of ESX-Med23 interaction in human SK-BR-3 cells assessed as down regulation of ErbB2 expression at 25 uM by Western blotting. The experiment is classed as cell-based. In short, it runs like this:
(§1)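 SkBr3 cells treated 6 h with compound in DMSO at 0.625–50 μM (comparator 10, 50 μM), DMSO control; ErbB2 protein level by Western blot.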

The target is the same in experiment [4]. Nature of the experiment: Inhibition of ESX-Med23 interaction in human BT474 cells assessed as down regulation of ErbB2 expression after 24 hrs by Western blotting. To be noted: BT-474. The experiment is classed as cell-based.
Experiment [5] has the same target. Put plainly: Inhibition of ESX-Med23 interaction in human BT474 cells assessed as reduction in ErbB2 mRNA level after 6 hrs by qPCR relative to control. The experiment is classed as cell-based. Conditions: BT-474. In short, it runs like this:
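BT-474 cells given compound in DMSO at 10 μM for 6 h; ErbB2 mRNA quantified by qPCR, normalized to GAPDH and expressed relative to DMSO; average of 16 experiments each in quadruplicate, s.e.m., Student's t-test.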
A general note: Quantitative PCR measures a nucleic acid by following its amplification.

Another experiment deals with MCF7. Nature of the experiment: Cytotoxicity against human MCF7 cells after 24 hrs by WST-1 assay. The experiment is classed as functional, cell-based. Conditions: MCF7, 24 h.
Experiment [6] deals with T1, ETS-related transcription factor Elf-3/Vitamin D3 receptor-interacting protein (ESX/MED23) (Homo sapiens). Nature of the experiment: Inhibition of ESX-Med23 interaction in human SK-BR-3 cells assessed as down regulation of ErbB2 expression by Western blotting. The experiment is classed as cell-based. In short, it runs like this: as §1
The test system of another experiment is SCC-25. Nature of the experiment: Cytotoxicity against human SCC25 cells. The experiment is classed as functional, cell-based.
Another experiment concerns CAL-27. Nature of the experiment: Cytotoxicity against human CAL27 cells. The experiment is classed as functional, cell-based.
A further experiment deals with SCC-15. Nature of the experiment: Cytotoxicity against human SCC15 cells. The experiment is classed as functional, cell-based.

One may read the pKd as the Kd on a negative log10 scale, so that one unit is a factor of ten. A word on the pIC50: it is the IC50 on a negative log10 scale, so that one unit is a factor of ten.

SMILES strings stand for the structures. pIC50, pKd: −log10 of the molar value. Activity calls are given as the source filed them. The calls are words filed in the database; no cut-off is given here.

T1 sequence (P78545 whole entry, looked up): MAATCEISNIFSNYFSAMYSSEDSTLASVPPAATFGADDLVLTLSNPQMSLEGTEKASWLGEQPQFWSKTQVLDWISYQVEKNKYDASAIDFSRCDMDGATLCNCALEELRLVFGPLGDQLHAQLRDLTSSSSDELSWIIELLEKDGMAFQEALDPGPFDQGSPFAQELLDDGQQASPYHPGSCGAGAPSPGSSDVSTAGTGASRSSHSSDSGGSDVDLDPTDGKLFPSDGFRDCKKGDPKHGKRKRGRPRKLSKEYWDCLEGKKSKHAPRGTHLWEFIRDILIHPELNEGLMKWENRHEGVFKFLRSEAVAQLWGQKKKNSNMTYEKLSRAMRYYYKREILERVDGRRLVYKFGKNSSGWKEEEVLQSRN
T1 sequence (Q9ULK4 whole entry, looked up): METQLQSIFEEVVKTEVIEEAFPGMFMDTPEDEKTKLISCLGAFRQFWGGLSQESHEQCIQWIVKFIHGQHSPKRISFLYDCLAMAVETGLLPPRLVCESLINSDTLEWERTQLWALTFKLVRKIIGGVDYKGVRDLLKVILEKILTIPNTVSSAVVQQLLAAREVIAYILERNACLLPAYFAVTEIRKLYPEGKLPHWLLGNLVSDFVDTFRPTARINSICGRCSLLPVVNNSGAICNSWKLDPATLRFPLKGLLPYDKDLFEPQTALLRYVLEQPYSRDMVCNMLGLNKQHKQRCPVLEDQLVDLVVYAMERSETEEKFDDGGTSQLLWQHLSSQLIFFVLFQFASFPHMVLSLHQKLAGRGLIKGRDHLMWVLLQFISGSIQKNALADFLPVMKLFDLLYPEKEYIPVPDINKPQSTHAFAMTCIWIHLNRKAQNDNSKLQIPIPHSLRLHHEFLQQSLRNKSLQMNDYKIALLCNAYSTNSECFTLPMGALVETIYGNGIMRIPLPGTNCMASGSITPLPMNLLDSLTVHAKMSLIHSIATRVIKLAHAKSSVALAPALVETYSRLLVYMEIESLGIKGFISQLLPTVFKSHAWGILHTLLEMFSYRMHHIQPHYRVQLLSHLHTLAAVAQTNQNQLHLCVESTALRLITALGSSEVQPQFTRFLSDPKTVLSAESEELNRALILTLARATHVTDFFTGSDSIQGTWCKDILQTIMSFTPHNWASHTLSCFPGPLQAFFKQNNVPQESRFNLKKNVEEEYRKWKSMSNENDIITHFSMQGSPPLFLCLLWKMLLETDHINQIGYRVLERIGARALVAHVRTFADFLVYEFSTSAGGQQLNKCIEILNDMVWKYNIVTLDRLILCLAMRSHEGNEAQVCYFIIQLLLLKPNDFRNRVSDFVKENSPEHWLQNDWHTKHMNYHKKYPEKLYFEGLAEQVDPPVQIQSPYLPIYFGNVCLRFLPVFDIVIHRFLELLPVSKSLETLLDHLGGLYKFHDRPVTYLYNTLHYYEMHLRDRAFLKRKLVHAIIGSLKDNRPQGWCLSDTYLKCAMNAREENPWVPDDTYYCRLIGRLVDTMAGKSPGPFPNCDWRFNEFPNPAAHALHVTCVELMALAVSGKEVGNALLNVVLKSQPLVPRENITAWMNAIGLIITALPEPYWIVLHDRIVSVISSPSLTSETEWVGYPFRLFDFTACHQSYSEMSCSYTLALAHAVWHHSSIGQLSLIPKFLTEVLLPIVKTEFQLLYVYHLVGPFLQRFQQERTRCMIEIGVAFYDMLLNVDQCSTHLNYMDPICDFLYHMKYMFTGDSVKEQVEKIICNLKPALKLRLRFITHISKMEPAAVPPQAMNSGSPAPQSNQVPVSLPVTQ

In the case of `CC(C)C[C@]1(CCO)C[C@H](CNC(=S)Nc2ccc(-c3c4ccc(=O)cc-4oc4cc(O)ccc34)c(C(=O)O)c2)ON1Cc1ccc(C(F)(F)F)cc1`, the pKd in experiment [1] was 6.23.

On to `CC(C)C[C@]1(CCO)C[C@H](CN=[N+]=[N-])ON1Cc1ccccc1`, for which the outcome (in the experiment on SK-BR-3; in [2]) was inactive. In addition, the result in experiment [3] was Active.

For `CC(C)C[C@]1(CCO)C[C@H](CNC(=S)Nc2ccc(-c3c4ccc(=O)cc-4oc4cc(O)ccc34)c(C(=O)O)c2)ON1Cc1ccccc1`, the pKd in [1] was 5.23.

For `CC(C)C[C@]1(CCO)C[C@H](CN=[N+]=[N-])ON1Cc1ccc(-c2ccccc2)cc1`, the Activity entry in experiment [4] was “Dose-dependent effect”. The outcome in [5] and in experiment [6] was Active. Further, the pIC50 in the experiment on SK-BR-3 (SK-BR-3, 24 h) is 4.85; with MCF7, 4.57; in the experiment with SCC-25 it was 4.70; in the experiment on CAL-27 it was 4.66; in the experiment on SCC-15 it was 4.72.

Regarding `CC(C)C[C@]1(CCO)C[C@H](CN=[N+]=[N-])ON1Cc1ccc(C(F)(F)F)cc1`, in experiment [4], the Activity entry was “Dose-dependent effect”.

`CC(C)C[C@]1(CCO)C[C@H](CNC(=S)Nc2ccc(-c3c4ccc(=O)cc-4oc4cc(O)ccc34)c(C(=O)O)c2)ON1Cc1ccc2ccccc2c1`: the pKd in experiment [1] is 6.00.

`CC(C)C[C@]1(CCO)C[C@H](CNC(=S)Nc2ccc(-c3c4ccc(=O)cc-4oc4cc(O)ccc34)c(C(=O)O)c2)ON1Cc1ccc(-c2ccccc2)cc1`: the pKd in experiment [1] is 6.21.

Consider `CC(C)C[C@]1(CCO)C[C@H](CN=[N+]=[N-])ON1Cc1ccc2ccccc2c1`, for which the Activity result in experiment [4] is “Dose-dependent effect”.
